{
  "source": "ChEMBL document CHEMBL1275531",
  "about": "“Genomewide expression profiling of cryptolepine-induced toxicity in Saccharomyces cerevisiae” (Antimicrob Agents Chemother, 2008)",
  "key": {"Saccharomyces cerevisiae [1]": {"tested_on": "Saccharomyces cerevisiae", "experiment": "Downregulation of FIT3 gene expression in Saccharomyces cerevisiae at 7.5 uM after 15 hrs by qRT-PCR relative to untreated control", "type": "functional", "outline": "(§1)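 qRT-PCR used aliquots of the microarray RNA (treated and untreated Δerg6, 7.5 or 17 μM, 15 h) plus two additional biological replicates. Cycling was 95°C 10 min, then 40 cycles of 95°C 15 s and 60°C 1 min, with a dissociation curve. Genomic DNA 10-fold dilution standard curves; no-template and no-enzyme controls in triplicate; relative expression by ΔΔCT.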"}, "Saccharomyces cerevisiae [2]": {"tested_on": "Saccharomyces cerevisiae", "experiment": "Downregulation of PHO5 gene expression in Saccharomyces cerevisiae at 7.5 uM after 15 hrs by microarray analysis relative to untreated control", "type": "functional", "outline": "(§2)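 BY4741Δerg6 cells exposed 15 h to 7.5 or 17 μM; total RNA, 15 μg, used for Cy3/Cy5-dUTP indirect labeling. Arrays prehybridized at 42°C for 45 min, then hybridized in 50% formamide, 5× SSC. Each dose done in duplicate, each RNA hybridized twice with dye swap; treated/untreated fluorescence ratios log-transformed.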"}, "Saccharomyces cerevisiae [3]": {"tested_on": "Saccharomyces cerevisiae", "experiment": "Downregulation of PHO5 gene expression in Saccharomyces cerevisiae at 7.5 uM after 15 hrs by qRT-PCR relative to untreated control", "type": "functional", "outline": "as §1"}, "Saccharomyces cerevisiae [4]": {"tested_on": "Saccharomyces cerevisiae", "experiment": "Downregulation of TIS11 gene expression in Saccharomyces cerevisiae at 7.5 uM after 15 hrs by microarray analysis relative to untreated control", "type": "functional", "outline": "as §2"}, "Saccharomyces cerevisiae [5]": {"tested_on": "Saccharomyces cerevisiae", "experiment": "Downregulation of TIS11 gene expression in Saccharomyces cerevisiae at 7.5 uM after 15 hrs by qRT-PCR relative to untreated control", "type": "functional", "outline": "as §1"}, "Saccharomyces cerevisiae [6]": {"tested_on": "Saccharomyces cerevisiae", "experiment": "Upregulation of HSP26 gene expression in Saccharomyces cerevisiae at 7.5 uM after 15 hrs by microarray analysis relative to untreated control", "type": "functional", "outline": "as §2"}, "Saccharomyces cerevisiae [7]": {"tested_on": "Saccharomyces cerevisiae", "experiment": "Upregulation of HSP26 gene expression in Saccharomyces cerevisiae at 7.5 uM after 15 hrs by qRT-PCR relative to untreated control", "type": "functional", "outline": "as §1"}, "Saccharomyces cerevisiae [8]": {"tested_on": "Saccharomyces cerevisiae", "experiment": "Upregulation of TPS1 gene expression in Saccharomyces cerevisiae at 7.5 uM after 15 hrs by microarray analysis relative to untreated control", "type": "functional", "outline": "as §2"}, "Saccharomyces cerevisiae [9]": {"tested_on": "Saccharomyces cerevisiae", "experiment": "Upregulation of TPS1 gene expression in Saccharomyces cerevisiae at 7.5 uM after 15 hrs by qRT-PCR relative to untreated control", "type": "functional", "outline": "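BY4741Δerg6 yeast (standardized to OD600 0.05 in YPD after 15-h 30°C preculture) grown with cryptolepine (1 mM methanol stock diluted) for 15 h; total RNA extracted, aliquots from microarray samples plus two additional biological replicates used for qRT-PCR: 95°C 10 min, 40 cycles 95°C 15 s/60°C 1 min, dissociation curve; genomic DNA standard curves; relative expression versus untreated by ΔΔCT.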"}, "Saccharomyces cerevisiae [10]": {"tested_on": "Saccharomyces cerevisiae", "experiment": "Downregulation of ARN2 gene expression in Saccharomyces cerevisiae at 17 uM after 15 hrs by microarray analysis relative to untreated control", "type": "functional", "outline": "as §2"}, "Saccharomyces cerevisiae [11]": {"tested_on": "Saccharomyces cerevisiae", "experiment": "Downregulation of ARN2 gene expression in Saccharomyces cerevisiae at 17 uM after 15 hrs by qRT-PCR relative to untreated control", "type": "functional", "outline": "as §1"}, "Saccharomyces cerevisiae [12]": {"tested_on": "Saccharomyces cerevisiae", "experiment": "Downregulation of FIT3 gene expression in Saccharomyces cerevisiae at 17 uM after 15 hrs by microarray analysis relative to untreated control", "type": "functional", "outline": "as §2"}, "Saccharomyces cerevisiae [13]": {"tested_on": "Saccharomyces cerevisiae", "experiment": "Downregulation of FIT3 gene expression in Saccharomyces cerevisiae at 17 uM after 15 hrs by qRT-PCR relative to untreated control", "type": "functional", "outline": "as §1"}, "Saccharomyces cerevisiae [14]": {"tested_on": "Saccharomyces cerevisiae", "experiment": "Downregulation of PHO5 gene expression in Saccharomyces cerevisiae at 17 uM after 15 hrs by microarray analysis relative to untreated control", "type": "functional", "outline": "as §2"}, "Saccharomyces cerevisiae [15]": {"tested_on": "Saccharomyces cerevisiae", "experiment": "Downregulation of PHO5 gene expression in Saccharomyces cerevisiae at 17 uM after 15 hrs by qRT-PCR relative to untreated control", "type": "functional", "outline": "as §1"}, "Saccharomyces cerevisiae [16]": {"tested_on": "Saccharomyces cerevisiae", "experiment": "Downregulation of TIS11 gene expression in Saccharomyces cerevisiae at 17 uM after 15 hrs by microarray analysis relative to untreated control", "type": "functional", "outline": "as §2"}, "Saccharomyces cerevisiae [17]": {"tested_on": "Saccharomyces cerevisiae", "experiment": "Downregulation of TIS11 gene expression in Saccharomyces cerevisiae at 17 uM after 15 hrs by qRT-PCR relative to untreated control", "type": "functional", "outline": "as §1"}, "Saccharomyces cerevisiae [18]": {"tested_on": "Saccharomyces cerevisiae", "experiment": "Upregulation of HSP26 gene expression in Saccharomyces cerevisiae at 17 uM after 15 hrs by microarray analysis relative to untreated control", "type": "functional", "outline": "as §2"}, "Saccharomyces cerevisiae [19]": {"tested_on": "Saccharomyces cerevisiae", "experiment": "Upregulation of HSP26 gene expression in Saccharomyces cerevisiae at 17 uM after 15 hrs by qRT-PCR relative to untreated control", "type": "functional", "outline": "as §1"}, "Saccharomyces cerevisiae [20]": {"tested_on": "Saccharomyces cerevisiae", "experiment": "Upregulation of TPS1 gene expression in Saccharomyces cerevisiae at 17 uM after 15 hrs by microarray analysis relative to untreated control", "type": "functional", "outline": "as §2"}, "Saccharomyces cerevisiae [21]": {"tested_on": "Saccharomyces cerevisiae", "experiment": "Upregulation of TPS1 gene expression in Saccharomyces cerevisiae at 17 uM after 15 hrs by qRT-PCR relative to untreated control", "type": "functional", "outline": "as §1"}, "Saccharomyces cerevisiae [22]": {"tested_on": "Saccharomyces cerevisiae", "experiment": "Downregulation of siderophore transport related gene expression in Saccharomyces cerevisiae", "type": "functional, organism-based", "outline": "(§3)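 Δerg6 cells treated 15 h at 7.5 or 17 μM, with the eight microarray hybridizations pooled. A gene counted as changed when two-tailed Student t test on log-transformed ratios gave P below 0.01 for ratio equal to 1. Genes grouped by GO biological-process category.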"}, "Saccharomyces cerevisiae [23]": {"tested_on": "Saccharomyces cerevisiae", "experiment": "Downregulation of glucose catabolic process related gene expression in Saccharomyces cerevisiae", "type": "functional, organism-based", "outline": "as §3"}, "Saccharomyces cerevisiae [24]": {"tested_on": "Saccharomyces cerevisiae", "experiment": "Downregulation of acid phosphatase activity related gene expression in Saccharomyces cerevisiae", "type": "functional, organism-based", "outline": "as §3"}, "Saccharomyces cerevisiae [25]": {"tested_on": "Saccharomyces cerevisiae", "experiment": "Downregulation of fungal type cell wall related gene expression in Saccharomyces cerevisiae", "type": "functional, organism-based", "outline": "as §3"}, "Saccharomyces cerevisiae [26]": {"tested_on": "Saccharomyces cerevisiae", "experiment": "Downregulation of stress response related gene expression in Saccharomyces cerevisiae", "type": "functional, organism-based", "conditions": "in the assay text read “Upregulation” for “Downregulation”", "outline": "as §3"}},
  "note": "The source made the active and inactive calls. The rule behind the calls is not given here.",
  "data": [
    {"smiles": "C[n+]1c2ccccc2cc2[n-]c3ccccc3c21.Cl", "note": "[CRYPTOLEPINE HYDROCHLORIDE]", "values": [
      {"measurement": "fold change (FC)", "setting": "Saccharomyces cerevisiae [1]", "value": 5.57},
      {"measurement": "fold change (FC)", "setting": "Saccharomyces cerevisiae [2]", "value": 1.88},
      {"measurement": "fold change (FC)", "setting": "Saccharomyces cerevisiae [3]", "value": 1.73},
      {"measurement": "fold change (FC)", "setting": "Saccharomyces cerevisiae [4]", "value": 2.35},
      {"measurement": "fold change (FC)", "setting": "Saccharomyces cerevisiae [5]", "value": 3.3},
      {"measurement": "fold change (FC)", "setting": "Saccharomyces cerevisiae [6]", "value": 2.09},
      {"measurement": "fold change (FC)", "setting": "Saccharomyces cerevisiae [7]", "value": 2.49},
      {"measurement": "fold change (FC)", "setting": "Saccharomyces cerevisiae [8]", "value": 1.24},
      {"measurement": "fold change (FC)", "setting": "Saccharomyces cerevisiae [9]", "value": 0.96},
      {"measurement": "fold change (FC)", "setting": "Saccharomyces cerevisiae [10]", "value": 3.32},
      {"measurement": "fold change (FC)", "setting": "Saccharomyces cerevisiae [11]", "value": 4.9},
      {"measurement": "fold change (FC)", "setting": "Saccharomyces cerevisiae [12]", "value": 2.36},
      {"measurement": "fold change (FC)", "setting": "Saccharomyces cerevisiae [13]", "value": 2.01},
      {"measurement": "fold change (FC)", "setting": "Saccharomyces cerevisiae [14]", "value": 2.05},
      {"measurement": "fold change (FC)", "setting": "Saccharomyces cerevisiae [15]", "value": 2.27},
      {"measurement": "fold change (FC)", "setting": "Saccharomyces cerevisiae [16]", "value": 2.31},
      {"measurement": "fold change (FC)", "setting": "Saccharomyces cerevisiae [17]", "value": 3.46},
      {"measurement": "fold change (FC)", "setting": "Saccharomyces cerevisiae [18]", "value": 3.54},
      {"measurement": "fold change (FC)", "setting": "Saccharomyces cerevisiae [19]", "value": 3.51},
      {"measurement": "fold change (FC)", "setting": "Saccharomyces cerevisiae [20]", "value": 1.01},
      {"measurement": "fold change (FC)", "setting": "Saccharomyces cerevisiae [21]", "value": 1.03},
      {"measurement": "Activity", "setting": "Saccharomyces cerevisiae [22]", "value": "Active"},
      {"measurement": "Activity", "setting": "Saccharomyces cerevisiae [23]", "value": "Active"},
      {"measurement": "Activity", "setting": "Saccharomyces cerevisiae [24]", "value": "Active"},
      {"measurement": "Activity", "setting": "Saccharomyces cerevisiae [25]", "value": "Active"},
      {"measurement": "Activity", "setting": "Saccharomyces cerevisiae [26]", "value": "Active"}
    ]}
  ]
}
